Laboratory results: ChEMBL document CHEMBL1134657, “Inhibition of cancer cell growth by ruthenium(II) arene complexes” (J Med Chem, 2001)

Test system: A2780
Experiment: Concentration required to inhibit 50% growth of A2780 human ovarian cancer cells.
Format: functional, cell-based
How it was run: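 A2780 cells kept at 37 °C, 5% CO2, seeded at 1 × 10^4 cells per well, grown 72 h, then exposed for 24 h to complexes freshly dissolved in deionized water and diluted in RPMI to final 0.1, 1, 10 and 100 µM, in duplicate. Drug medium removed, cells washed with PBS, regrown in fresh medium and counted on day 7 by Coulter counter.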

| Substance | IC50 [µM] |
| --- | --- |
| [(nu6-C6H5CO2CH3)RuCl(ethylenediamine)]PF6 | 55 |
| [(nu6-C6H6)RuCl(ethylenediamine)]PF6 | 17 |
| [(nu6-C6H6)RuI(ethylenediamine)]PF6 | 20 |
| [(nu6-p-cymene)RuBr(CH3CN)2]PF6 | > 150 |
| [(nu6-p-cymene)RuCl2(isonicotinamide)] | > 150 |
| [(nu6-p-cymene)RuCl(ethylenediamine)]PF6 | 9 |

The next substances have a lower IC50 than those just listed; values first:

| IC50 [µM] | Substance |
| --- | --- |
| 6 | CARBOPLATIN |
| 0.5 | CISPLATIN |
| 6 | [(nu6-C6H5C6H5)RuCl(N-ethylethylenediamine)]PF6 |
| 8 | [(nu6-p-cymene)RuI(ethylenediamine)]PF6 |
